In assay [1] the target is T1, Macrophage mannose receptor 1 (Homo sapiens) (UniProt P22897).
T1 sequence (whole entry): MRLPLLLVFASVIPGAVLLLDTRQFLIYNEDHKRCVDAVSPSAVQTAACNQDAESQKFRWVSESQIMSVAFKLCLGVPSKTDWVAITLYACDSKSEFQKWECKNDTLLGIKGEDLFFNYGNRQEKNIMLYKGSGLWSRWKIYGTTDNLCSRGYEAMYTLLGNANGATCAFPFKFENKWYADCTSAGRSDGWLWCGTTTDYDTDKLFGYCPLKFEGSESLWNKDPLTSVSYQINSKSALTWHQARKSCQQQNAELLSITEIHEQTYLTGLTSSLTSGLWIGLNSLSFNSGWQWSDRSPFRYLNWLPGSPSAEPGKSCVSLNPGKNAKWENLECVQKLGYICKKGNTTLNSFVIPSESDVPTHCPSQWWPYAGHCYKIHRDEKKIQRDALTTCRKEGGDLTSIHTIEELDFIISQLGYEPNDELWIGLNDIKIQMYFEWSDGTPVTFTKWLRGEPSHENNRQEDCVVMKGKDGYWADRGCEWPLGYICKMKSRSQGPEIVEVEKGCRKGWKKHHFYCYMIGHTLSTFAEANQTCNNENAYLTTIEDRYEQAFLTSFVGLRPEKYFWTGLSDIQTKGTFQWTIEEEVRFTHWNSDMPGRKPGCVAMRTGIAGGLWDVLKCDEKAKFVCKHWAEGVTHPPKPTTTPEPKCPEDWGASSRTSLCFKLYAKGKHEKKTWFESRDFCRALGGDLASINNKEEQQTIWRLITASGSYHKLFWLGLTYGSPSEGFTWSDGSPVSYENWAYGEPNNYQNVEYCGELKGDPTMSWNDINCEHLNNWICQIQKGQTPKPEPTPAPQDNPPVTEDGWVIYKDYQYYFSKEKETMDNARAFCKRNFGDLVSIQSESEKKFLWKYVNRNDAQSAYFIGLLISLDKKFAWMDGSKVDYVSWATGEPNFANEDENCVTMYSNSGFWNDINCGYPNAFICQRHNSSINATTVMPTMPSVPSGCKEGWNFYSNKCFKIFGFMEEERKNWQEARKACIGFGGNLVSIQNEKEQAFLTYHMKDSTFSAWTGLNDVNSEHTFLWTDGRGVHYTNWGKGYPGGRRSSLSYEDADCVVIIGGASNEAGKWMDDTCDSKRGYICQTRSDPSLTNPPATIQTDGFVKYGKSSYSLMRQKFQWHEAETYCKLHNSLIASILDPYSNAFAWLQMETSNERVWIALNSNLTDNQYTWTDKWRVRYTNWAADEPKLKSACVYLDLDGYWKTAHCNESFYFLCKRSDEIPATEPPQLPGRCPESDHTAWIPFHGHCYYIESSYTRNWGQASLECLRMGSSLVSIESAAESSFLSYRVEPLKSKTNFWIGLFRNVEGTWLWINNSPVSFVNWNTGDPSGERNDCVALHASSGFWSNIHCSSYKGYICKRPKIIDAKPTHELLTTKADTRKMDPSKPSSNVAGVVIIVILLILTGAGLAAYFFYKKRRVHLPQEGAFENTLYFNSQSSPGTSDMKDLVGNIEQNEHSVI
Kind of assay: Displacement of biotinylated-TM PAA from human MMR at 1 mM after 3 hrs by colorimetry. A digest of the protocol: (§1)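 Proteins were coated overnight at 4 °C in 20 mM HEPES pH 7.4, 150 mM NaCl and 10 mM CaCl2, then blocked with 3% BSA for 2 h at 4 °C. FimH was a CRD-thrombin-6His construct expressed in E. coli HM125; DC-SIGN and DC-SIGNR were CRD-Fc chimeras made in stably transfected CHO-K1. Compound at 1 mM final was co-added with streptavidin-HRP-coupled TM-PAA, incubated 3 h at 25 °C and 350 rpm, then read by ABTS OD 415 nm. No-antagonist signal was set to 100% and no-polymer background to 0%.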

The target in assay [2] is T2, C-type lectin domain family 4 member K (Homo sapiens, UniProt Q9UJ71). Kind of assay: Displacement of biotinylated-TM PAA from human langerin at 1 mM after 3 hrs by colorimetry. The method in brief:
as §1

Assay [3] deals with T2, C-type lectin domain family 4 member K. Kind of assay: Displacement of biotinylated-TM PAA from human langerin after 3 hrs by colorimetry.
Assay [4] deals with T3, Macrophage mannose receptor 1 (Homo sapiens, UniProt P22897).
T3 sequence (P22897 whole entry): T1 sequence (whole entry)
Nature of the assay: Displacement of biotinylated-TM PAA from human MMR after 3 hrs by colorimetry.

Assay [5] has as its target T4, C-type lectin domain family 4 member C (Homo sapiens, UniProt Q8WTT0).
T4 sequence (Q8WTT0 whole entry): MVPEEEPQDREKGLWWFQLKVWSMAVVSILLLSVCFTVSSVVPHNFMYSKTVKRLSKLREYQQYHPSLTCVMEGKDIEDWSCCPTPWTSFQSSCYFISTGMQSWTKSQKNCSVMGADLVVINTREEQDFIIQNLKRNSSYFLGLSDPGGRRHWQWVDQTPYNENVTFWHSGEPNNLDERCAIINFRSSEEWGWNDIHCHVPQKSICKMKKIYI
Nature of the assay: Displacement of biotinylated-TM PAA from human DLEC after 3 hrs by colorimetry.

Active and inactive are the calls of the source. The calls are words filed in the database; no cut-off is given here.

T2 sequence (Q9UJ71 whole entry, the tested form may be a part): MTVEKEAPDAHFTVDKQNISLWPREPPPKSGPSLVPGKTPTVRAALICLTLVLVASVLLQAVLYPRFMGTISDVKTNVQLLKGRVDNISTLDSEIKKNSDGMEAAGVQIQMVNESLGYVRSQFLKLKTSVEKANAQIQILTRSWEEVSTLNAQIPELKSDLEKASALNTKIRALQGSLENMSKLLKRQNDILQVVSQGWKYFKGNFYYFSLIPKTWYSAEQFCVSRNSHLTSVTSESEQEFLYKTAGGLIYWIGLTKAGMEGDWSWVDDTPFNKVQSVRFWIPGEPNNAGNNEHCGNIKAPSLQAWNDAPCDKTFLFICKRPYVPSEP

On to `CN1CCN(c2c(Nc3ccc(O[C@H]4O[C@H](CO)[C@@H](O)[C@H](O)[C@@H]4O)c(Cl)c3)c(=O)c2=O)CC1`, for which the inhibition entry in assay [1] and in assay [2] was “inactive” throughout.

For the molecule `O=C(O)c1ccc(-c2ccc(O[C@H]3O[C@H](CO)[C@@H](O)[C@H](O)[C@@H]3O)c(Cl)c2)cc1`, the inhibition in assay [1] amounted to 54%; in assay [2] it was 63%. The IC50 in assay [3] and in assay [4] was 1000 µM throughout.

For `O=C(O)c1ccc(-c2ccc(O[C@H]3O[C@H](CO)[C@@H](O)[C@H](O)[C@@H]3O)cc2)cc1`, the IC50 in assay [5] was 1000 µM. Besides, the inhibition result in assay [1] and in assay [2] was “inactive” throughout.

The molecule `O=C(O)c1ccc2c(ccn2-c2ccc(O[C@H]3O[C@H](CO)[C@@H](O)[C@H](O)[C@@H]3O)c(Cl)c2)c1` had an inhibition in assay [1] of 58%. Also, the inhibition result in assay [2] was “inactive”. Also, in assay [4], the IC50 was found to be 1000 µM.

Regarding `CCCCCCCO[C@H]1O[C@H](CO)[C@@H](O)[C@H](O)[C@@H]1O`, the inhibition result in assay [1] and in assay [2] was “inactive” each time.

These data come from ChEMBL document CHEMBL2176984, “Target Selectivity of FimH Antagonists” (J Med Chem, 2012).
